An excerpt weighted towards active compounds, which were near 2.6% of everything screened.
TAAR1 ag – human TAAR1 agonism; Q96RJ0; CHO RD-HGA16 TAAR1, Fluo-8 calcium fluorescence; vehicle wells 0%, saturating PEA agonist 100%; activation, % at 3 µM; 360,000 compounds, 0.99% hits; AID 624467;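 active = activation above the mean activation of all test compounds in the run plus 3 SD, cut at about 38% in these data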
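Signal – calcium-sensitive Fluo-8 signal, excitation 470-495, emission 515-575 nm · System – RD-HGA16 (CHO) cells co-expressing Gα16 and hTAAR1 · Incubation – 17-24 h seeding, 75 min 37 °C dye, 30 min RT · Compound dosing – 3 µM single concentration · Repeats – no replicates (n 1)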
TAAR1 antagonist – human TAAR1 antagonism | Q96RJ0 | CHO RD-HGA16 TAAR1, Fluo-8 calcium fluorescence, antagonist | AID 624466 | 360,000 compounds, 1.5% hits | inhibition, % at 3 µM;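 active = inhibition above a per-plate cutoff, the mean inhibition of test compounds on that plate plus 3 SD, cut at about 49% in these data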
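Material: RD-HGA16 CHO cells with stable hTAAR1 and Gα16; Dosing: single nominal final test compound concentration of 3 µM; Schedule: seeding 17-24 h prior, 75-min 37 °C, 30-min RT dye loading; Detection: kinetic Fluo-8 calcium fluorescence measurement; Measure: % inhibition from peak post-agonist over basal fluorescence ratio; Benchmarks: vehicle and agonist controls.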
Platelet DG rel – modulates dense granule release in human platelets; human platelet-rich plasma, SFLLRN dense granule ATP release, luminescence; 300,000 compounds, 0.22% hits; inhibition, %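 (compounds screened at 7.5 µM in platelet-rich plasma)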;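 active = mean replicate score, as percent of positive control, at or above 50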
VLA-4 inh – inhibition in a human VLA-4 binding assay. P13612. VLA-4 expressing cells, ligand binding flow cytometry. inhibition, % (about 7 µM as worked out from the volumes in the protocol). 330,000 compounds, 0.2% hits; in the data active = inhibition above about 50%
Target sequence (P13612 whole entry, looked up): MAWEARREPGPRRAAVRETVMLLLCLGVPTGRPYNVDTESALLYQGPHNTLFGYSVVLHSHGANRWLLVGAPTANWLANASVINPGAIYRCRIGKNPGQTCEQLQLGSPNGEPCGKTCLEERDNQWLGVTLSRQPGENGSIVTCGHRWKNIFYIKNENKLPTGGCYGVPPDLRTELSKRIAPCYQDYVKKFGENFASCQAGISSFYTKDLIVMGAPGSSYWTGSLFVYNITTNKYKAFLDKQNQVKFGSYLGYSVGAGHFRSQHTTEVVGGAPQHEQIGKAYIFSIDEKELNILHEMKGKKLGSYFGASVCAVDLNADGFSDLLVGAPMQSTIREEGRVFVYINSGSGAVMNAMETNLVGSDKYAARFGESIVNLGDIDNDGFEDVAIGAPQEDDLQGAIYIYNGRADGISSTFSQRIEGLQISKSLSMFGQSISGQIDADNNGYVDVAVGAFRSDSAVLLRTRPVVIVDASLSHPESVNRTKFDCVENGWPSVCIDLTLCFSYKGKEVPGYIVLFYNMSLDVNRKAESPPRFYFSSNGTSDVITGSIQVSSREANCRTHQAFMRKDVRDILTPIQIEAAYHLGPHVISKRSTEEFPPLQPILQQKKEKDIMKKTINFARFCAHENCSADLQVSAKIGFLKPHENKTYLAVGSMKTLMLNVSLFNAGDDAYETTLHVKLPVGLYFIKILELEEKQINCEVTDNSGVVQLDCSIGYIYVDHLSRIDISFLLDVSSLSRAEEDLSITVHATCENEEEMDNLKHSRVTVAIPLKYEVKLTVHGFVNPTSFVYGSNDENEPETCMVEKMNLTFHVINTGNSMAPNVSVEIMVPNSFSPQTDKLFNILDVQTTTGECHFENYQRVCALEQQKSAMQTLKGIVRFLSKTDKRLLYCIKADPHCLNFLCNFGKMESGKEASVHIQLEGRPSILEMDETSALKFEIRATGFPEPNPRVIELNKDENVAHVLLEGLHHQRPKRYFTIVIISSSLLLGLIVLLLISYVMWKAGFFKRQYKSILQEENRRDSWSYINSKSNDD
Rce1 inh – blocks yeast Ras-converting enzyme. yeast membranes, quenched prenylated peptide cleavage fluorescence. calls only. 290,000 compounds, 0.27% hits;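 active = fall in fluorescence gain of 50% or more versus controls, with final raw signal at or below 3038400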
TAAR1 nonsel count – nonselective antagonist in TAAR1 antagonist counter-screen. shares compounds with TAAR1 antagonist. counterscreen cell line, calcium fluorescence, antagonist mode. inhibition, % at 3 µM. 2,400 compounds, 77% hits; in the data active = inhibition above about 22%;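 note: CHO-Ga16 host cells stimulated with ATP at an EC80 level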
TAAR1 ant conf – human TAAR1 antagonism, confirmed | shares compounds with TAAR1 antagonist | TAAR1-expressing cells, fluorescence antagonist read-out | inhibition, % at 3 µM | 2,400 compounds, 40% hits; in the data active = inhibition above about 49%;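 note: CHO-Ga16 host cells challenged with agonist PEA near its EC80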
Ga16 ag counter – counter-screen for TAAR1 antagonists: nonselective Ga16 agonists | shares compounds with TAAR1 antagonist | Ga16-expressing cells, calcium fluorescence, agonist counterscreen | 2,400 compounds, 18% hits | activation, % at 3 µM; in the data active = activation above about 12%
TAAR1 ag counter – counter-screen for human TAAR1 antagonists: TAAR1 agonists | 2,400 compounds, 2% hits | AID 651955 | activation, % at 3 µM | hTAAR1 cell line, fluorescence activation, agonist mode | shares compounds with TAAR1 antagonist; in the data active = activation above about 37%;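 note: CHO cells stably expressing TAAR1 with calcium dye readout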
Hits are given with their value.

Screening NC(=O)c1nsc(C(=O)N(c2ccc3c(c2)OCCO3)C(C(=O)NCC2CCCO2)c2ccc(F)cc2)c1N (centres undefined) returned TAAR1 ag inactive, TAAR1 antagonist inactive, Platelet DG rel inactive, VLA-4 inh inactive and Rce1 inh inactive.
`O=C(Nc1cccc(Cl)c1Cl)c1ccc(-c2ccccc2)cc1` gave TAAR1 ag inactive, TAAR1 antagonist 60, Platelet DG rel inactive, VLA-4 inh inactive, Rce1 inh inactive, TAAR1 nonsel count 35, TAAR1 ant conf 90, Ga16 ag counter inactive and TAAR1 ag counter inactive.
For COc1ccc(-c2nc3c(c(=O)n(C)c(=O)n3C)n2CC2CC(c3ccccc3)=NO2)cc1OC (centres undefined) the results were TAAR1 ag inactive, TAAR1 antagonist 62, Platelet DG rel inactive, VLA-4 inh inactive, Rce1 inh inactive, TAAR1 nonsel count 30, TAAR1 ant conf 50, Ga16 ag counter inactive and TAAR1 ag counter inactive.
Screening Cc1cc(C)c2sc(N(CCCN(C)C)C(=O)c3ccc(S(=O)(=O)N4CCc5ccccc5C4)cc3)nc2c1 returned Platelet DG rel inactive, VLA-4 inh inactive and Rce1 inh inactive.
CC(C)(C)c1ccc(OCCNC(=S)Nc2ccccc2)cc1 was read as TAAR1 ag inactive, TAAR1 antagonist inactive, Platelet DG rel inactive, VLA-4 inh inactive and Rce1 inh inactive.
`CSc1nsc(SCC(=O)Nc2cccc(NC(C)=O)c2)n1` gave TAAR1 ag inactive, TAAR1 antagonist inactive, Platelet DG rel inactive, VLA-4 inh inactive and Rce1 inh inactive.
CC(C)c1ccc(NC(=O)N(CCc2nc3ccccc3[nH]2)C2CCCC2)cc1 was read as TAAR1 ag inactive, TAAR1 antagonist 54.1, Platelet DG rel inactive, VLA-4 inh inactive, Rce1 inh inactive, TAAR1 nonsel count 29.9, TAAR1 ant conf inactive, Ga16 ag counter inactive and TAAR1 ag counter inactive.
CCOC(=O)CCP(=O)(O)C(C)(O)c1ccccc1 (centres undefined) was read as TAAR1 ag inactive, TAAR1 antagonist 107, Platelet DG rel inactive, VLA-4 inh inactive, Rce1 inh inactive, TAAR1 nonsel count inactive, TAAR1 ant conf inactive, Ga16 ag counter inactive and TAAR1 ag counter inactive.
Screening CCOC(=O)c1sc(NC(=O)c2cccc(S(=O)(=O)N(CC)CC)c2)cc1C returned TAAR1 ag inactive, TAAR1 antagonist 61, Platelet DG rel inactive, VLA-4 inh inactive, Rce1 inh inactive, TAAR1 nonsel count 47, TAAR1 ant conf 63, Ga16 ag counter inactive and TAAR1 ag counter inactive.
For COc1cc(OC)cc(C(=O)Nc2cccc(NC(=O)c3cc(OC)cc(OC)c3)n2)c1 the results were TAAR1 ag inactive, TAAR1 antagonist 75, Platelet DG rel inactive, VLA-4 inh inactive, Rce1 inh inactive, TAAR1 nonsel count 27, TAAR1 ant conf 49, Ga16 ag counter inactive and TAAR1 ag counter inactive.
Screening COc1ccccc1N1CCN(C(=O)CCCCCn2c(=O)[nH]c3ccsc3c2=O)CC1 returned TAAR1 ag inactive, TAAR1 antagonist 56.4, Platelet DG rel inactive, VLA-4 inh inactive, Rce1 inh inactive, TAAR1 nonsel count 27.9, TAAR1 ant conf inactive, Ga16 ag counter inactive and TAAR1 ag counter inactive.
`CC1Nc2ncnc(N3CCN(c4ccccc4)CC3)c2N(Cc2ccc(Cl)cc2)C1=O` (centres undefined) gave TAAR1 ag inactive, TAAR1 antagonist 53, Platelet DG rel inactive, VLA-4 inh inactive, Rce1 inh inactive, TAAR1 nonsel count 22, TAAR1 ant conf inactive, Ga16 ag counter inactive and TAAR1 ag counter inactive.
`O=C(c1cc(-c2ccncc2)nc2ccc(Cl)cc12)N1CCN(Cc2ccc3c(c2)OCO3)CC1` gave TAAR1 ag inactive, TAAR1 antagonist 58, Platelet DG rel inactive, VLA-4 inh inactive, Rce1 inh inactive, TAAR1 nonsel count 32, TAAR1 ant conf 53, Ga16 ag counter inactive and TAAR1 ag counter inactive.
For O=C(OCc1ccccc1)N1CCC2CC1c1cc(-c3cc4ccccc4o3)ccc12 (centres undefined) the results were TAAR1 ag inactive and TAAR1 antagonist inactive.

Screens deposited in PubChem by several laboratories.
